ChEMBL document CHEMBL5154635, “Expedited Approach toward the Rational Design of Noncovalent SARS-CoV-2 Main Protease Inhibitors” (J Med Chem, 2022)

Legend:
[1] = Cytotoxicity against African green monkey Vero E6 cells assessed as cell viability incubated for 5 days by neutral red uptake based microplate reader method; type: toxicity, Vero C1008; details: chlorocebus sabaeus, time 5 day
Outline: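 Vero E6 cells seeded and grown for 24 h, then washed. Serial compound dilutions added in serum-free medium for 5 days at 37 °C. Neutral red (40 μg/mL) taken up for 2–4 h, with absorbance read at 540 nm. CC50 from variable-slope dose-response fit.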

SARS-CoV-2 = assay: Antiviral activity against SARS-Cov-2 USA-WA1/2020 isolate infected in African green monkey Vero E6 cells measured after 48 hrs of postinfection by immunofluorescence assay; type: functional, organism-based; details: Severe acute respiratory syndrome coronavirus 2, USA-WA1/2020, Vero C1008, 48 h
[2] = target: T1, Replicase polyprotein 1ab (Severe acute respiratory syndrome coronavirus 2, UniProt P0DTD1); assay: Non-covalent inhibition of SARS-Cov-2 -Mpro incubated for 30 mins using FRET substrate measured for 1 hr by FRET-based enzymatic assay
[3] = Covalent inhibition of MERS-CoV -Mpro incubated for 30 mins using FRET substrate measured for 1 hr by FRET-based enzymatic assay; set-up: species or system Middle East respiratory syndrome-related coronavirus
[4] = Covalent inhibition of HCoV-OC43 -Mpro incubated for 30 mins using FRET substrate measured for 1 hr by FRET-based enzymatic assay; set-up: species or system unidentified human coronavirus
[5] = Covalent inhibition of Enterovirus-A17 3Cpro incubated for 30 mins using FRET substrate measured for 1 hr by FRET-based enzymatic assay
Outline: (§1)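 Reaction started with the corresponding peptide FRET substrate (final 10 μM) and read at ex 360/em 460 nm at 30 °C for 1 h. Initial velocity taken by linear regression over the first 15 min.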

[6] = Covalent inhibition of Enterovirus-D68 3Cpro incubated for 30 mins using FRET substrate measured for 1 hr by FRET-based enzymatic assay; outline: as §1
[7] = Covalent inhibition of Enterovirus-A17 2Apro incubated for 30 mins using FRET substrate measured for 1 hr by FRET-based enzymatic assay; outline: as §1
[8] = Covalent inhibition of Enterovirus-D68 2Apro incubated for 30 mins using FRET substrate measured for 1 hr by FRET-based enzymatic assay; outline: as §1
[9] = target: T2, Calpain-1 catalytic subunit (Homo sapiens, UniProt P07384); assay: Covalent inhibition of Calpain 1 (unknown origin) incubated for 1 hr by FRET-based enzymatic assay
T2 sequence (P07384 whole entry): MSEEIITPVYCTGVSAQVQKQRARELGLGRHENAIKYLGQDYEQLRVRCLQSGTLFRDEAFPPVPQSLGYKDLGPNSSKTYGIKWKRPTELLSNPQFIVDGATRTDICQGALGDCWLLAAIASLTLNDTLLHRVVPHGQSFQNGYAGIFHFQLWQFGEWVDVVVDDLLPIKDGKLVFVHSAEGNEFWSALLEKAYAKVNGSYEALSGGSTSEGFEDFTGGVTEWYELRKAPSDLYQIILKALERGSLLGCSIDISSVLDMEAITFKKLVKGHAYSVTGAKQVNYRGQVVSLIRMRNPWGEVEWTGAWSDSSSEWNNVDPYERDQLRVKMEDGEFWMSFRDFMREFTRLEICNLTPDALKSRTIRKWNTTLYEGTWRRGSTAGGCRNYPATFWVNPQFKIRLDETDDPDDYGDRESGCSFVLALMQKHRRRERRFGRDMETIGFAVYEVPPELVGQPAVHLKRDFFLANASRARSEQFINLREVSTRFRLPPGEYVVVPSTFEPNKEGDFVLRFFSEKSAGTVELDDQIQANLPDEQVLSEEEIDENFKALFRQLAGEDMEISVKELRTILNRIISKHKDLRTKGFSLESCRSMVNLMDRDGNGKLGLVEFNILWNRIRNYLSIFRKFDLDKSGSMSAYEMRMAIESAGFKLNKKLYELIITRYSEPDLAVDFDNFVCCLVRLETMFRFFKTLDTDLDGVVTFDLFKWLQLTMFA
Outline: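 Calpain 1 in buffer of 50 mM HEPES, 50 mM NaCl, 10 mM DTT and 5 mM CaCl2 (pH 7.5), with test compound at serial concentrations. The reaction is started with N-succinyl-Leu-Leu-Val-Tyr-AMC (4 mM stock). Fluorescence (ex 360, em 460 nm) is read for 1 h at 30 °C.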

Procathepsin L [10] = target: T3, Procathepsin L (Homo sapiens, UniProt P07711); assay: Covalent inhibition of Cathepsin L (unknown origin) incubated for 30 mins using FRET substrate measured for 1 hr by FRET-based enzymatic assay
[11] = Covalent inhibition of SARS-Cov -Mpro incubated for 30 mins using FRET substrate measured for 1 hr by FRET-based enzymatic assay; set-up: species or system Severe acute respiratory syndrome-related coronavirus
[12] = Selectivity Index, ratio of CC50 for african green monkey vero E6 cells to EC50 for antiviral activity against SARS-Cov-2 USA-WA1/2020 isolate infected in African green monkey Vero E6 cells; type: toxicity, Vero C1008; details: read-out: Ratio CC50/EC50
[13] = Non-covalent inhibition of SARS-Cov -Mpro incubated for 30 mins using FRET substrate measured for 1 hr by FRET-based enzymatic assay; set-up: species or system Severe acute respiratory syndrome-related coronavirus
[14] = target: T1, Replicase polyprotein 1ab; assay: Non-covalent inhibition of SARS-Cov-2 PLpro incubated for 30 mins using FRET substrate measured for 1 hr by FRET-based enzymatic assay
[15] = target: T2, Calpain-1 catalytic subunit; assay: Non-covalent inhibition of Calpain 1 (unknown origin) incubated for 1 hr by FRET-based enzymatic assay
Outline: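 Calpain 1 in 50 mM HEPES, 50 mM NaCl, 10 mM DTT, 5 mM CaCl2, pH 7.5. Reaction started with N-succinyl-Leu-Leu-Val-Tyr-AMC (4 mM stock).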

Procathepsin L [16] = target: T3, Procathepsin L; assay: Non-covalent inhibition of Cathepsin L (unknown origin) incubated for 30 mins using FRET substrate measured for 1 hr by FRET-based enzymatic assay
Outline: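 Cathepsin L activated for 30 min at 30 °C in 20 mM sodium acetate, 1 mM EDTA, 5 mM DTT, pH 5.5. 300 pM enzyme preincubated with compound for 30 min at 30 °C.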

[17] = target: T1, Replicase polyprotein 1ab; assay: Stabilization in SARS-CoV-2 MPro assessed as binding constant incubated for 30 mins in presence of DTT by thermal shift binding assay
Outline: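 3 μM SARS-CoV-2 Mpro in Mpro reaction buffer with 4 mM DTT, incubated with varying compound concentrations for 30 min at 30 °C. SYPRO orange added and melt run from 20 to 90 °C at 0.05 °C/s. Tm plotted against concentration and fitted to one-site binding to give apparent Kd.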

T3 sequence (P07711 whole entry): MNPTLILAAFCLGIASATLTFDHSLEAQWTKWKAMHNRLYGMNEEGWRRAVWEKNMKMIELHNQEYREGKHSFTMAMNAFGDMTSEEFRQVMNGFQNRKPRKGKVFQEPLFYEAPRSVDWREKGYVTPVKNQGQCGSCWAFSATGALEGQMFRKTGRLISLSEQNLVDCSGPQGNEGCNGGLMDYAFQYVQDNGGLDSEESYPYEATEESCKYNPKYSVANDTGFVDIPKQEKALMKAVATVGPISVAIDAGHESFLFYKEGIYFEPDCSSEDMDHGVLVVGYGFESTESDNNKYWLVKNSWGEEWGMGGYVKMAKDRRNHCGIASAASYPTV

| SMILES | CC50 at 120 h [1] | IC50 [2] | also measured |
| --- | --- | --- | --- |
| CC(C)(C)NC(=O)C(c1cccnc1)N(C(=O)c1ccco1)c1ccc(C(C)(C)C)cc1 (centres undefined) | > 125 µM | – | EC50 (SARS-CoV-2): > 20 µM |
| CC(C)(C)NC(=O)C(c1cnccn1)N(C(=O)c1ccco1)c1ccc(C(C)(C)C)cc1 (centres undefined) | 138 µM | – | – |
| CC(C)(C)NC(=O)C(c1c[nH]cn1)N(C(=O)c1ccco1)c1ccc(C(C)(C)C)cc1 (centres undefined) | – | > 20 µM | – |
| CC(C)C[C@H](NC(=O)OCc1ccccc1)C(=O)N[C@@H](C[C@@H]1CCNC1=O)C(O)S(=O)(=O)O (some centres undefined) | – | – | EC50 (SARS-CoV-2): 1.51 µM; IC50 [3]: ≤ 0.16 µM; IC50 [4]: ≤ 0.16 µM; IC50 [5]: ≤ 0.16 µM; IC50 [6]: ≤ 0.16 µM; IC50 [7]: > 50 µM; IC50 [8]: > 50 µM; IC50 [9]: ≤ 0.074 µM; IC50 (Procathepsin L [10]): ≤ 0.074 µM; IC50 [11]: ≤ 0.16 µM |
| CC(C)(C)NC(=O)C(c1cncnc1)N(C(=O)c1ccco1)c1ccc(C(C)(C)C)cc1 (centres undefined) | – | > 20 µM | – |
| C[C@H](NC(=O)C(c1cccnc1)N(C(=O)c1ccco1)c1ccc(-c2cccs2)cc1)c1ccccc1 (some centres undefined) | 89.6 µM | 0.56 µM | – |
| O=C(NC1CCCC1)C(c1cccnc1)N(C(=O)c1ccco1)c1ccc(-c2ccccc2)cc1 (centres undefined) | > 200 µM | 4.1 µM | – |
| C[C@H](NC(=O)C(c1cccnc1)N(C(=O)c1ccno1)c1ccc(C2CCCCC2)cc1)c1ccccc1 (some centres undefined) | 17.5 µM | – | – |
| C[C@H](NC(=O)C(c1cccnc1)N(C(=O)c1ccco1)c1ccc(-c2ccccn2)cc1)c1ccccc1 (some centres undefined) | 236 µM | – | – |
| O=C(NC1CCCCC1)C(c1cccnc1)N(C(=O)c1ccco1)c1ccc(-c2ccccc2)cc1 (centres undefined) | 53.5 µM | – | – |
| O=C(NC1CC1)C(c1cccnc1)N(C(=O)c1ccco1)c1ccc(-c2ccccc2)cc1 (centres undefined) | – | 12.1 µM | – |
| C[C@H](NC(=O)C(c1cccnc1)N(C(=O)c1ccco1)c1ccc(C2CCCCC2)cc1)c1ccccc1 (some centres undefined) | 9.61 µM | – | – |
| Cc1ccc(S(=O)(=O)CNC(=O)C(c2cccnc2)N(C(=O)c2ccco2)c2ccc(C(C)(C)C)cc2)cc1 (centres undefined) | – | > 20 µM | – |
| O=C(NCCCc1ccccc1)C(c1cccnc1)N(C(=O)c1ccco1)c1ccc(-c2ccccc2)cc1 (centres undefined) | > 200 µM | – | EC50 (SARS-CoV-2): 2.04 µM; selectivity ratio [12]: > 98 |
| CC(C)(C)c1ccc(N(C(=O)c2ccco2)C(C(=O)NC2CCCCC2)c2cccnc2)cc1 (centres undefined) | 18.2 µM | 2.39 µM | – |
| C[C@H](NC(=O)C(c1cccnc1)N(C(=O)c1ccco1)c1ccc(-c2ccco2)cc1)c1ccccc1 (some centres undefined) | 56.4 µM | – | – |

| SMILES | CC50 at 120 h [1] | IC50 [2] | also measured |
| --- | --- | --- | --- |
| C[C@H](NC(=O)C(c1cccnc1)N(C(=O)c1ccco1)c1ccc(-c2ccccc2)cc1)c1ccccc1 (some centres undefined) | > 200 µM | 0.66 µM | EC50 (SARS-CoV-2): 1.61 µM |
| C[C@H](NC(=O)C(c1cccnc1)N(C(=O)c1ccco1)c1ccc(-n2cccc2)cc1)c1ccccc1 (some centres undefined) | > 200 µM | – | EC50 (SARS-CoV-2): 1.73 µM; selectivity ratio [12]: > 116 |
| Cc1cccc(C)c1NC(=O)C(c1cccnc1)N(C(=O)c1ccco1)c1ccc(C(C)(C)C)cc1 (centres undefined) | – | > 20 µM | – |
| C[C@H](NC(=O)C(c1cccnc1)N(C(=O)c1cnco1)c1ccc(-c2ccccc2)cc1)c1ccccc1 (some centres undefined) | 67 µM | – | – |
| C[C@H](NC(=O)[C@H](c1cccnc1)N(C(=O)c1ccco1)c1ccc(-c2ccccc2)cc1)c1ccccc1 | – | > 20 µM | – |
| CC(C)(C)c1ccc(N(C(=O)c2ccco2)C(C(=O)NC2CCCC2)c2cccnc2)cc1 (centres undefined) | 101 µM | – | – |
| CC(C)(C)c1ccc(N(C(=O)c2ccco2)C(C(=O)NC2CC2)c2cccnc2)cc1 (centres undefined) | 52.8 µM | – | – |
| CC(C)(C)CC(C)(C)NC(=O)C(c1cccnc1)N(C(=O)c1ccco1)c1ccc(-c2ccccc2)cc1 (centres undefined) | 148 µM | 2.14 µM | – |
| C[C@H](NC(=O)C(c1cccnc1)N(C(=O)c1ccno1)c1ccc(-c2ccccc2)cc1)c1ccccc1 (some centres undefined) | > 200 µM | – | – |
| C[C@H](NC(=O)C(c1cccnc1)N(C(=O)c1ccco1)c1ccc([Si](C)(C)C)cc1)c1ccccc1 (some centres undefined) | 19.4 µM | – | – |
| C[C@H](NC(=O)C(c1cnccn1)N(C(=O)c1c[nH]cn1)c1ccc(-c2ccccc2)cc1)c1ccccc1 (some centres undefined) | 148 µM | – | EC50 (SARS-CoV-2): 4.54 µM; selectivity ratio [12]: 32.6 |
| O=C(NCC(c1ccccc1)c1ccccc1)C(c1cccnc1)N(C(=O)c1ccco1)c1ccc(-c2ccccc2)cc1 (centres undefined) | > 200 µM | – | – |
| C[C@H](NC(=O)[C@@H](c1cccnc1)N(C(=O)c1ccco1)c1ccc(-c2ccccc2)cc1)c1ccccc1 | > 100 µM | 0.2 µM | IC50 [13]: 0.27 µM; IC50 [14]: > 60 µM; IC50 [15]: 6 µM; IC50 (Procathepsin L [16]): 10.5 µM; Kd [17]: 9.43 µM |
| CC(C)(C)CC(C)(C)NC(=O)C(c1cccnc1)N(C(=O)c1ccco1)c1ccc(C(C)(C)C)cc1 (centres undefined) | – | > 20 µM | – |
| C[C@H](NC(=O)C(c1cnccn1)N(C(=O)c1ccco1)c1ccc(-c2ccccc2)cc1)c1ccccc1 (some centres undefined) | > 200 µM | – | EC50 (SARS-CoV-2): 0.82 µM; selectivity ratio [12]: > 244 |
| C[C@H](NC(=O)C(c1cccnc1)N(C(=O)c1c[nH]cn1)c1ccc(-c2ccccc2)cc1)c1ccccc1 (some centres undefined) | 129 µM | – | EC50 (SARS-CoV-2): 13.1 µM; selectivity ratio [12]: 9.9 |
